# Data published in PubChem BioAssay AID651647 (Sanford-Burnham Center for Chemical Genomics, 2012).
# Hit rate of the full screen: of about 360,000 compounds, about 220 (0.061%) were called active. This is one part of a sample in which actives are shown more often than they occur. Unmarked numbers belong to inactive results.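 The calls were made as follows: active = GFP/RFP ratio change of at least 30% with cell ATP level not reduced by more than half and red fluorescence within 50% of control; inactive = the rest, inconclusive results apart.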
# Target: Matrix metalloproteinase-14 (Homo sapiens) (UniProt P50281)
# Assay: blockers of MT1-MMP proenzyme processing, primary screen, HT1080 RFP-PRO-GFP cells, GFP/RFP fluorescence (AID 651647)
# Conditions: overnight, at 20 µM, active compounds read high, percent of plate control window, DMSO zero
# Outline: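 Assay system – RFP-PRO-GFP reporter HT1080 cells · Compound dosing – single dose of 20 µM compound, 1% DMSO final · Incubation – overnight compound exposure at 37 °C · Measure – GFP/RFP fluorescence ratio · Benchmarks – DMSO wells and RFP-L50D-GFP cells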
row,SMILES,GFP/RFP ratio change
1,COc1cc(NC(=O)CCS(=O)(=O)c2ccc3c(c2)oc(=O)n3C)cc(OC)c1,0.489%
2,Cc1ccc(S(=O)(=O)N2CC(C)N(S(C)(=O)=O)C2)cc1 (configuration not stated),0.163%
3,COc1ccc(NC(=O)C(C)N2c3cccc4cccc(c34)S2(=O)=O)c(OC)c1 (configuration not stated),3.17%
4,CC1(C)OC(=O)C2=C(C[C@@H](C3CCCCC3)O[C@@H]2c2ccc(Cl)cc2)O1,-0.857%
5,COc1ccc(C)cc1Nc1nc(-c2c(C)[nH]c3ccccc23)cs1,47.3% (active)
6,O=C1c2ccccc2C(=O)N1CC1c2ccccc2CCN1S(=O)(=O)c1ccccc1 (configuration not stated),-1.81%
7,CCCCCCN1C[C@H](O)[C@@H](n2cc(C3CC3)nn2)C[C@@H]1c1ccc(Cl)cc1,2.78%
8,CCCCCCCCOC1OC(CO)C(O)C(O)C1NC(C)=O (configuration not stated),0.0413%
9,N#C[C@]1(S(=O)(=O)c2ccccc2)C[C@@H]2ON=C(c3cccc(Br)c3)[C@@H]2C1,2.88%
10,O=C(c1cccc(S(=O)(=O)N2CCCC2)c1)N(Cc1ccco1)C1CCS(=O)(=O)C1 (configuration not stated),-1.85%
11,COC(=O)CN1C(=O)[C@H]2[C@@H](/C=C/c3ccccc3)N3C(=O)CN(Cc4ccccc4)C(=O)[C@@]3(Cc3ccccc3)[C@H]2C1=O,2.05%
12,CC(C)C(NC(=O)c1cccc(S(=O)(=O)N2CCOCC2)c1)C(=O)NCCc1ccccn1 (configuration not stated),-6.01%
13,CN(C)S(=O)(=O)c1cccc(NC(=O)COc2ccc3ccccc3c2)c1,3.9%
14,S=C1Nc2cc(Cl)ccc2Sc2ccccc21,1.33%
15,CC(C)(C)OC(=O)N1CCN(C(=O)c2[nH]c(C(F)(F)F)nc2-c2ccccc2)CC1,3.61%
16,COC(=O)C1C(=O)CC(C)(O)C(C(=O)OC)C1c1ccc2c(c1)OCO2 (configuration not stated),19%
17,C/C(=N\c1nc2ccccc2n1C)c1cc(Cl)ccc1O,1.93%
18,COc1cccc(NC(=O)Cn2c3ccc(F)cc3c3nc4n(c(=O)c32)CCS4)c1,1.54%
19,CC1CCCCC12NC(=O)N(CC(=O)OCc1c(F)cccc1Cl)C2=O (configuration not stated),-0.886%

row,SMILES,GFP/RFP ratio change
1,Cc1cccc(C)c1NC(=O)C(Cl)C(=O)c1ccccc1 (configuration not stated),-3.13%
2,CCn1cc(CCC(=O)NCc2ccc(F)cc2)c2ccccc21,1.53%
3,CC1(C)CC(=O)NC=C(c2ccccc2)C1,0.817%
4,CC1(c2ccccc2Cl)NC(=O)N(CC(=O)NC(=O)NCc2ccco2)C1=O (configuration not stated),-1.98%
5,O=C1CCCC(O)=C1N=Nc1ccc(S(=O)(=O)N2CCOCC2)cc1,48.9% (active)
6,O=C(NC1CCCC1)C(c1ccc(Cl)cc1)N(C(=O)c1csnn1)C1CC1 (configuration not stated),-4.04%
7,COCCCNC(=O)/C(C#N)=C/c1c(N2CCCCCC2)nc2ccccn2c1=O,-0.526%
8,O=S(=O)(/C=C/c1ccccc1)NCCc1ccccn1,2.57%
9,COc1ccc(/C=C2\CCCC3C2=NN(C(=O)c2scnc2C)C3c2ccc(OC)cc2)cc1 (configuration not stated),-11.9%
10,O=[N+]([O-])c1ccc(N2CCNCC2)cc1NCc1cccnc1,-8.92%
11,CCc1ccnc(NC(=O)Nc2ccc(OCc3ccccc3)cc2)c1,3.94%
12,N#CCSc1nc2ccc(N3CCOCC3)cc2c(=O)n1CCc1ccccc1,9.47%
13,O=C(NNc1c2ccccc2nc2ccccc12)c1cc2ccccc2cc1O,55.7% (active)
14,CC(Sc1nncs1)C(=O)NCc1ccc2c(c1)OCO2 (configuration not stated),2.24%
15,CC(C)(C)n1nnc(CCc2nnn(C(C)(C)C)n2)n1,2.72%
16,Cc1nn(C)c(Oc2ccccc2)c1CCNS(=O)(=O)c1ccc(F)cc1,0.853%
17,O=C(Nc1ccccc1F)C1C2C=CC3(O2)C1C(=O)N(c1cccnc1)C3C(=O)NC1CCCCC1 (configuration not stated),1.65%
18,CC(=O)c1nn(-c2ccc(C)cc2)cc1C(=O)c1cccc(Br)c1,0.8%
19,COc1ccc(C(C)C)cc1-c1ccc2nncn2c1,3.27%

row,SMILES,GFP/RFP ratio change
1,CCc1ccc(C2N3CC4([N+](=O)[O-])CN2CC([N+](=O)[O-])(C3)C4(C)C)cc1 (configuration not stated),-2.43%
2,N#Cc1ccc(-c2nc3c(Cl)cc(C(F)(F)F)cn3c2Cc2ccccc2C(F)(F)F)cc1,1.7%
3,CN(C(=O)CSc1cccc[n+]1[O-])C1CCCCC1,9.34%
4,CSc1cccc(NC(=O)C2CCCN2S(=O)(=O)c2ccc3c(c2)CCC(=O)N3)c1 (configuration not stated),-0.538%
5,O=c1cnnc(Nc2ccccc2)[nH]1,7.04%
6,CC(C)(C)Cc1c(C2CCCCC2)nc2ccc(Br)cn12,-6.01%
7,O=C(COC(=O)c1ccc(S(=O)(=O)N2CCCCCC2)cc1)Nc1ccccc1C(F)(F)F,-2.08%
8,O=C(CSc1nnc(-c2ccc([N+](=O)[O-])cc2)o1)Nc1ccccn1,3.02%
9,N/C(=N\OS(=O)(=O)c1cccc([N+](=O)[O-])c1)c1ccncc1,1.12%
10,CC1(C)CC(O)C(CCC(O)c2ccccc2)C(C)(C)N1 (configuration not stated),-4.83%
11,Cc1cn(C2CC(O)C(CO)O2)c(=O)n(CCCc2ccccc2)c1=O (configuration not stated),5.06%
12,Cc1ccc(-c2nc(CSCC(=O)NC3CCN(Cc4ccccc4)CC3)c(C)o2)cc1,1.7%
13,CCN(CC)C(=O)N1CCN(C(=O)c2ccc(C)cn2)CC1,4.93%
14,COc1ccc(S(=O)(=O)N2CCC(C(=O)NCCC(=O)NCc3cccc(OC)c3)CC2)cc1,0.341%
15,COc1ccccc1NC1=NC(c2ccc(Cl)cc2)N=C(N)N1 (configuration not stated),-2.9%
16,O=C(Nc1ccc(N2CCOCC2)nc1)c1c(F)cccc1F,-1.38%
17,C[C@@H](CN1CCC[C@H]1CN1C(N)=NC[C@@H]1Cc1ccccc1)N1C[C@@H](Cc2ccccc2)N(CCCC2CCCC2)C1=N,1.74%
18,O=C1CCC(C(=O)N2CCC(O)(c3ccccc3)CC2)CN1CCc1ccccc1 (configuration not stated),-2.93%
19,CCN(CC(=O)Nc1ccc(NC(C)=O)cc1)C(=O)C1CC(=O)N(c2ccc3c(c2)OCCO3)C1 (configuration not stated),1.76%
